Screens from PubChem BioAssay.
Shown are actives, neighbours in structure and some others; about 2.2% of the full set was active somewhere.
Jurkat NFkB inh: inhibitors of the PMA/ionomycin-induced NF-kB reporter in Jurkat cells; inhibition, % at 4 µM; PMA/ionomycin-induced NF-kB luciferase reporter, luminescence; AID 435003; actives 0.53% (n = 330,000); in the data active means inhibition above about 50%
697 NFkB inh: inhibitors of the PMA/ionomycin-induced NF-kB reporter in 697 B cells | 697 B-cell NF-kB luciferase reporter, 16 h | inhibition, % at 4 µM | actives 0.33% (n = 330,000) | AID 435022; in the data active means inhibition above about 35%
FGF22 binding: binders of recombinant human FGF22 by thermal shift; SYPRO orange fluorescence; percent of sucrose octasulfate shift, DMSO zero; activity (Tm shift, normalised), % at 9.99 µM; actives 1.5% (n = 340,000);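 active means mean Tm shift, scaled 0 neutral to 100 positive control, at about 1.3% or above, every replicate too, limit read from the data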
Target sequence (Q9HCT0 whole entry, looked up): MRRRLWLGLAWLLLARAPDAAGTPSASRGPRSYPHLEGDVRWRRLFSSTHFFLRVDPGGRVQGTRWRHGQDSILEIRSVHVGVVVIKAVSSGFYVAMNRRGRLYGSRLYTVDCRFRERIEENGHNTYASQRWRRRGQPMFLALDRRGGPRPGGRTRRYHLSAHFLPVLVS
NR2E3 ag-1: agonists of human nuclear receptor NR2E3; GST-NR2E3/biotin-RetCOR TR-FRET, 1536-well; inhibition of corepressor binding, % at 4.78 µM; actives 0.12% (n = 320,000); AID 2300;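 active means percent inhibition above the cutoff of mean plus 3 SD of all tested compounds, set per screening campaign, cut at about 20% in these data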;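 further: 0% = DMSO wells and 100% = biotin wells as full block of FRET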
Target sequence (Q9Y5X4 whole entry, looked up): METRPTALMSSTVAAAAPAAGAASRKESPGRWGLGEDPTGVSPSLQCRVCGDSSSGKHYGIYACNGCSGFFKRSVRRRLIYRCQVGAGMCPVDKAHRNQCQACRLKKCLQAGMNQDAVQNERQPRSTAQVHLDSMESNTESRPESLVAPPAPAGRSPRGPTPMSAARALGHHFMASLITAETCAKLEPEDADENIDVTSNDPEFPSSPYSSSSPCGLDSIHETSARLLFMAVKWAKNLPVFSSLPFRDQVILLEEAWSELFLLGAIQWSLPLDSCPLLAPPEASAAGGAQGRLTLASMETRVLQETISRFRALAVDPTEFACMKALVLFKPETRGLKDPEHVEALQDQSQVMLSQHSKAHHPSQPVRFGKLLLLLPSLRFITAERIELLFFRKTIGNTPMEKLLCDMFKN
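Material: NR2E3–RetCOR corepressor complex / Amount: 1.35 nM GST-NR2E3 / Medium: Tris pH 7.5 / Compound: single nominal compound dose of 4.8 µM / Incubation: 5 h at 4 °C / Technique: TR-FRET, Eu(K)-anti-GST donor, streptavidin-D2 acceptor, ex 340, em 617/671 nm / Read-out basis: percent loss of FRET ratio relative to control wells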
miR-122 sensor: inhibitors of miR-122 in Huh7 cells | activation (reporter increase), % at 12.5 µM | Huh7 miR-122 Renilla luciferase sensor, 48 h; neutral wells = 0, positive control = 100 | actives 0.3% (n = 340,000);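 active means mean replicate activation score at least 90 and every replicate individually at or above 90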;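 further: higher luciferase means less miR-122 activity so hits act as miR-122 inhibitors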
NR2E3 ag-2: agonists of human NR2E3 nuclear receptor. CHO-S Gal4-NCOR/VP16-NR2E3 two-hybrid, luciferase. Q9Y5X4. actives 0.35% (n = 360,000). AID 602229. inhibition of corepressor binding, % at 3.98 µM;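 active means inhibition above the mean of all tested compounds plus 3 SD, cut at about 70% in these data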;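 further: 0% = DMSO with NR2E3 transfected cells and 100% = cells lacking NR2E3 construct; higher means lower luciferase signal from less NR2E3 corepressor binding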
NR2E3 ag conf: NR2E3 agonism confirmed in two-hybrid assay. AID 624378. actives 51% (n = 2,300). inhibition, % at 3.98 µM. CHO-S mammalian two-hybrid NR2E3-NCOR, luciferase luminescence. shares compounds with NR2E3 ag-2;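 active means average inhibition above a cutoff equal to the mean inhibition of all tested compounds plus one SD, cut at about 70% in these data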;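 further: 0% = DMSO in NR2E3 cells and 100% = DMSO in cells lacking NR2E3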
GAL4-VP16 luc: GAL4-VP16 reporter inhibition in NR2E3 agonist counterscreen; shares compounds with NR2E3 ag-2; CHO-S GAL4-VP16 luciferase reporter, luminescence; inhibition, % at 3.98 µM; actives 29% (n = 2,300); AID 624379;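 active means mean inhibition above a cutoff equal to the average over all tested compounds plus one standard deviation, cut at about 70% in these data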;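 further: luciferase from a UAS reporter driven by GAL4-VP16 transactivation; 0% = DMSO with VP16-transfected cells and 100% = DMSO with cells lacking VP16; higher means less reporter light so more repression of VP16 activity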
* = called active by the depositor; / = not tested or not shown; [ ] = dose if it differs, or a comment.

SMILES	Jurkat NFkB inh	697 NFkB inh	FGF22 binding	NR2E3 ag-1	miR-122 sensor	NR2E3 ag-2	NR2E3 ag conf	GAL4-VP16 luc
C=CCNC(=O)c1ccc(-c2nc3ccccc3nc2-c2ccccc2)cc1	7	11	0	1	4	9	/	/
O=C(O)CCSc1nnc(-c2ccc3c(c2)OCO3)o1	-3	17	/	2	-1	53	30	40
CN(C)C(=S)N=c1ssc(=S)n1Cc1cccnc1	/	/	0	/	/	86*	-24	-24
COc1cccc(COc2cc3ccccc3nc2C)c1	32	9	/	1	-31	73*	94*	76*
CCOc1cc(C)c(S(=O)(=O)Nc2ccc3cn[nH]c3c2)cc1C	16	-6	/	-3	124*	91*	86*	70
Cc1cccc(Nc2nc(NCc3ccco3)c3ccccc3n2)c1	/	/	0	5	/	74*	100*	87*
Cn1c(=O)n(C)c2cc(NS(=O)(=O)c3ccc(C(C)(C)C)cc3)ccc21	35	-20	0	2	107*	63	82*	76*
O=C(C[C@@H]1C[C@@H]2c3cc(NS(=O)(=O)c4ccccc4)ccc3O[C@@H]2[C@@H](CO)O1)NC1CCCC1	/	/	0	/	3[16.7 µM]	/	/	/
O=C(Nc1ccc(Oc2ccccc2)cc1)c1csc([C@H]2C[C@H](O)[C@@H](CO)O2)n1	/	/	0	/	-4	48	78*	61
COc1ccc(S(=O)(=O)N(C)C[C@@H]2Oc3ccc(NC(=O)NC4CCCCC4)cc3CC(=O)N([C@@H](C)CO)C[C@H]2C)cc1	/	/	0	/	-8[16.7 µM]	/	/	/
COc1ccc(OC)c(-c2cc(C(=O)Nc3c(C)n(C)n(-c4ccccc4)c3=O)no2)c1	3	8	/	-2	-6	51	13	21
C[C@H]1CN([C@@H](C)CO)C(=O)c2cc(NS(=O)(=O)c3cccs3)ccc2O[C@H]1CN(C)C(=O)Nc1ccccc1	/	/	0	/	-11[16.7 µM]	/	/	/
COc1ccc(NC(=O)N[C@H]2CC[C@@H](CCNC(=O)CN3CCOCC3)O[C@@H]2CO)cc1	/	/	0	/	/	/	/	/
CCCCc1ccc(S(=O)(=O)N/N=C(/C)c2ccncc2)cc1	18	-33	0	-1	-2	86*	51	67
O=C(Nc1cccc(Cl)c1)N1C[C@@H]2[C@H](c3ccccc31)[C@@H](CO)N2C(=O)c1cccnc1	/	/	/	/	-20[16.7 µM]	/	/	/
CCC1Sc2ccc(S(=O)(=O)Nc3ccc(OC)c(OC)c3)cc2NC1=O (centres undefined)	24	-47	0	0	5	88*	81*	57
Cc1cnc(NC(=O)CN2CCN(c3ccccn3)CC2)s1	4	24	/	0	177*	64	94*	16
CC(=O)Nc1ccc(Nc2cc(C)nc3c(-c4ccccc4)cnn23)cc1	/	/	/	1	8	50	52	-11
COc1cc(C(=O)NCCOc2cc(C)ccc2C(C)C)cc(OC)c1OC	48	-22	0	1	-3	56	38	31
Cc1ccc(-c2nnc(SCC(=O)N3c4ccccc4NC(=O)C3(C)C)n2N)cc1	-11	-16	/	1	2	-3	/	/
CC(=O)Nc1ccc(S(=O)(=O)Nc2ccc3nc(C)sc3c2)cc1	17	-12	0	/	6	43	/	/
Cc1csc2ncnc(N3CCN(S(=O)(=O)c4cccc(C(F)(F)F)c4)CC3)c12	5	-46	0	1	/	94*	97*	90*
CCC(=O)Nc1ccc2c(c1)C(=O)N(C)C[C@@H](OC)[C@H](C)CN(C(=O)CC1CC1)[C@H](C)CO2	/	/	1	/	-7[16.7 µM]	/	/	/
COc1ccc(-c2csc3ncnc(Cl)c23)cc1	-5	14	1	1	-7	-7	/	/
C[C@H]1CN([C@@H](C)CO)C(=O)c2ccccc2-c2ccccc2CO[C@@H]1CN(C)C(=O)[C@@H]1CCCN1C	/	/	0	/	/	/	/	/
SMILES	Jurkat NFkB inh	697 NFkB inh	FGF22 binding	NR2E3 ag-1	miR-122 sensor	NR2E3 ag-2	NR2E3 ag conf	GAL4-VP16 luc
COc1ccc(-c2nsc3c(N4CCCCC4C)ncnc23)cc1 (centres undefined)	42	16	0	6	/	94*	84*	72*
COC1CCN(C(=O)CC2C(=O)NCCN2CC(C)(C)C)CC1 (centres undefined)	11	-3	0	2	/	-23	/	/
Cc1cc(C)c(C(=O)/C=C/c2cccc3ccccc23)c(=O)[nH]1	8	-5	0	-1	/	63	14	31
O=C(O)c1cccc(Cn2c(Cl)c(/C=N/Nc3ccccc3)sc2=O)c1	3	17	/	-5	/	70	68	15
Cc1cc(C)n2nc(C)c(-c3ccccc3)c2n1	-7	-39	0	-5	/	17	/	/
CC(=O)c1cccc(NC(=O)CSc2ccc(-c3ccc4c(c3)OCO4)nn2)c1	-13	-6	0	1	-2	2	/	/
CC1C(=O)OC(c2ccc(Cl)cc2)C(C)(C)C1=O (centres undefined)	-26	-5	0	/	/	0	/	/
Cc1ccc(-c2cnc3c(c2)C(=O)N([C@@H](C)CO)C[C@H](C)[C@@H](CN(C)CC2CCCC2)O3)cc1	/	/	0	/	-21[16.7 µM]	/	/	/
CC1C(=O)N(Cc2cn(CCC3OCCCO3)nn2)CCS(=O)(=O)N1Cc1ccc(-c2ccc(Cl)c(Cl)c2)cc1 (centres undefined)	/	/	-1	/	-13	68	93*	77*
Nc1ncc(Br)cc1S(=O)(=O)Nc1cc(C(F)(F)F)cc(C(F)(F)F)c1	5	-28	0	0	63	109*	101*	90*
COc1ccc(-c2cc3ccccc3s2)cc1[C@H]1[C@H]2C=CC[C@@H](C)[C@@H]2C(=O)N1Cc1ccccc1	-114	-80	0	1	5	-26	/	/
NC(=O)CC(NC(=O)c1ccccc1)c1ccc(N2CCCCCCC2)c([N+](=O)[O-])c1 (centres undefined)	4	-4	0	2	-1	22	/	/
